The test system of one data set is Escherichia coli. Briefly: Antibacterial activity against Escherichia coli ATCC 25922 assessed as reduction in bacterial growth incubated for 18 to 20 hrs by broth microdilution assay. Type of data set: functional. A general note: Dilution methods test growth across graded concentrations, often in twofold steps.
A further data set relates to Staphylococcus aureus. Briefly: Antibacterial activity against Staphylococcus aureus ATCC 25923 assessed as reduction in bacterial growth incubated for 18 to 20 hrs by broth microdilution assay. Type of data set: functional.
Data set [1] is described as follows: Solubility of the compound in HEPES buffer in presence of human N-terminal polyHis-tagged SerRS expressed in Escherichia coli BL21 (DE3) at 1000 uM. Type of data set: physicochemical.
Data set [2] deals with T1, Serine--tRNA ligase (Escherichia coli (strain K12), UniProt P0A8L1). Briefly: Binding affinity to C-terminal His10-tagged Escherichia coli B ER2560 SerRS expressed in Lemo21(DE3) SerRS assessed as dissociation constant by isothermal titration calorimetry.
Data set [3] deals with T1, Serine--tRNA ligase. Briefly: Binding affinity to C-terminal His10-tagged Escherichia coli B ER2560 SerRS expressed in Lemo21(DE3) SerRS assessed as affinity constant for first binding site by isothermal titration calorimetry. In general terms: ITC needs no label: the signal is the heat of the interaction.
The target in data set [4] is T1, Serine--tRNA ligase. Briefly: Binding affinity to C-terminal His10-tagged Escherichia coli B ER2560 SerRS expressed in Lemo21(DE3) SerRS assessed as affinity constant for second binding site by isothermal titration calorimetry.
Data set [5] addresses Serine--tRNA ligase (Escherichia coli (strain K12)) (UniProt P0A8L1). Briefly: Binding affinity to C-terminal His10-tagged Escherichia coli B ER2560 SerRS expressed in Lemo21(DE3) SerRS assessed as binding stoichiometry at 2:1 ratio of compound to protein by isothermal titration calorimetry. A digest of the protocol:
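E. coli SerRS was purified by gel filtration and dialysed overnight at 4 °C into 20 mM Tris-HCl pH 7.5, 200 mM NaCl. Ligands were made up in the same buffer and all solutions degassed. ITC ran at 25 °C: 7 µM protein in the cell was titrated with 140 µM ligand by 2 µl then 26 × 10 µl injections (20 s each, 120 s apart). Stoichiometry N came from iterative isotherm fitting; runs were in triplicate.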

The target in data set [6] is T1, Serine--tRNA ligase. Briefly: Inhibition of C-terminal His10-tagged Escherichia coli B ER2560 SerRS expressed in Lemo21(DE3) using Ap4A as substrate in presence of serine by leuconostoc mesenteroides hexokinase/glucose 6-Phosphate dehydrogenase coupled UV-visible spectrophotometry. A digest of the protocol:
(§1)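 Continuous coupled spectrophotometric assay of the adenylate formation step with thrombin-cleaved, gel-filtered SerRS. Buffer is 50 mM HEPES pH 7.6 with 10 mM MgCl2, 50 mM KCl, 1 mM DTT and 10% DMSO. It also holds 10 mM glucose, 0.5 mM NADP+, yeast hexokinase and L. mesenteroides G6PDH. IC50 by non-linear regression.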

For data set [7], the target named is Serine--tRNA ligase (Staphylococcus aureus (strain NCTC 8325 / PS 47), UniProt P95689). Briefly: Inhibition of C-terminal His10-tagged Staphylococcus aureus seg50 SerRS expressed in Lemo21(DE3) using Ap4A as substrate in presence of serine by leuconostoc mesenteroides hexokinase/glucose 6-Phosphate dehydrogenase coupled UV-visible spectrophotometry. A digest of the protocol:
as §1

Data set [8] is described as follows: Selectivity index, ratio of IC50 for human N-terminal polyHis-tagged SerRS expressed in Escherichia coli BL21 (DE3) to IC50 for C-terminal His10-tagged Staphylococcus aureus seg50 SerRS expressed in Lemo21(DE3).
Data set [9] in a line: Selectivity index, ratio of IC50 for human N-terminal polyHis-tagged SerRS expressed in Escherichia coli BL21 (DE3) to IC50 for C-terminal His10-tagged Escherichia coli B ER2560 SerRS expressed in Lemo21(DE3).

Activity calls are given as the source filed them.

We go through nine compounds from ChEMBL document CHEMBL4414626, “Structure-Guided Enhancement of Selectivity of Chemical Probe Inhibitors Targeting Bacterial Seryl-tRNA Synthetase” (J Med Chem, 2019).

T1 sequence (P0A8L1 whole entry): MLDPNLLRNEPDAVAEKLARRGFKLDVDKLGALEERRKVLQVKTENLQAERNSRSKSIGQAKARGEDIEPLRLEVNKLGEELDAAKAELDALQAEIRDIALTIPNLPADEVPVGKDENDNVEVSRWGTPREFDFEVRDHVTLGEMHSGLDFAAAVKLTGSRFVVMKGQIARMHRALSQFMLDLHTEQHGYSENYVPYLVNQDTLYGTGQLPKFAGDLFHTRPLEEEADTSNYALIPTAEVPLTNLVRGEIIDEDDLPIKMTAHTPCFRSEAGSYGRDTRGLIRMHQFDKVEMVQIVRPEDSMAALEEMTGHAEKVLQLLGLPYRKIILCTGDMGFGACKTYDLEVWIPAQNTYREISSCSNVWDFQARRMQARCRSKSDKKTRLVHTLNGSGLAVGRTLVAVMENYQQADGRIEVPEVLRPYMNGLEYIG
Chain of Serine--tRNA ligase (Escherichia coli (strain K12)) (P0A8L1 whole entry, looked up): as the sequence (P0A8L1 whole entry) above
Chain of Serine--tRNA ligase (Staphylococcus aureus (strain NCTC 8325 / PS 47), UniProt P95689) (P95689 whole entry): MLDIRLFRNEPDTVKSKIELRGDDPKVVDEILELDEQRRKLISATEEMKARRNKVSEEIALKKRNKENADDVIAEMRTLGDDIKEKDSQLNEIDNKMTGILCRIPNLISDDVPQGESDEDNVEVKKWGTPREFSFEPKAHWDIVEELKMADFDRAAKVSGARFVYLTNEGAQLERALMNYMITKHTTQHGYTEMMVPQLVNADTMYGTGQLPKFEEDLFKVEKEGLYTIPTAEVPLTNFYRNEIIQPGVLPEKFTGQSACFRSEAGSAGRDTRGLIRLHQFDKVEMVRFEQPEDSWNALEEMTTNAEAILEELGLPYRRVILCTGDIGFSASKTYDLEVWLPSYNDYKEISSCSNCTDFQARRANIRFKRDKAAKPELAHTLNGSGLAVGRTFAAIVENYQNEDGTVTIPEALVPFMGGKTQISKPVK

A word on the MIC: it is the smallest concentration in the dilution series that meets the test's criterion for growth inhibition. As to `Nc1nc(-c2ccccc2)nc2c1ncn2[C@@H]1O[C@H](COS(=O)(=O)NC(=O)[C@@H](N)CO)[C@@H](O)[C@H]1O`, the MIC with Escherichia coli and in the data set on Staphylococcus aureus was above 256 µg/mL throughout.

In general, Kd refers to the equilibrium constant for the complex coming apart. `Nc1nc(-c2cccnc2)nc2c1ncn2[C@@H]1O[C@H](COS(=O)(=O)NC(=O)[C@@H](N)CO)[C@@H](O)[C@H]1O`: in [1], the solubility result is given as “Insoluble”. Besides, the Kd on Serine--tRNA ligase [2] was 290 to 1920 nM; at Serine--tRNA ligase [3], 290 nM; on Serine--tRNA ligase [4], 1920 nM. Besides, the minimal inhibitory concentration (MIC) with Escherichia coli and in the data set on Staphylococcus aureus was above 256 µg/mL throughout. Further, in data set [5], the outcome was Active.

`Nc1nc(-c2ccco2)nc2c1ncn2[C@@H]1O[C@H](COS(=O)(=O)NC(=O)[C@@H](N)CO)[C@@H](O)[C@H]1O`: the MIC with Escherichia coli and in the data set with Staphylococcus aureus was above 256 µg/mL throughout.

In the case of `Nc1nc(I)nc2c1ncn2[C@@H]1O[C@H](COS(=O)(=O)NC(=O)[C@@H](N)CO)[C@@H](O)[C@H]1O`, the MIC in the data set on Escherichia coli and in the data set with Staphylococcus aureus was above 256 µg/mL in each case.

With `Nc1nc(Cl)nc2c1ncn2[C@@H]1O[C@H](COS(=O)(=O)NC(=O)[C@@H](N)CO)[C@@H](O)[C@H]1O`, the MIC with Escherichia coli and in the data set with Staphylococcus aureus was above 256 µg/mL in each case.

On to `Nc1nc(-c2ccsc2)nc2c1ncn2[C@@H]1O[C@H](COS(=O)(=O)NC(=O)[C@@H](N)CO)[C@@H](O)[C@H]1O`, for which the solubility result in data set [1] is listed as “Insoluble”. For the same compound, the MIC in the data set with Escherichia coli and in the data set with Staphylococcus aureus was above 256 µg/mL throughout.

`C/C=C/c1nc(N)c2ncn([C@@H]3O[C@H](COS(=O)(=O)NC(=O)[C@@H](N)CO)[C@@H](O)[C@H]3O)c2n1`: the MIC with Escherichia coli and with Staphylococcus aureus was above 256 µg/mL throughout.

In general, IC50 refers to the concentration needed to halve the response being measured. As for `CC1(C)O[C@@H]2[C@H](O1)[C@@H](CO)O[C@H]2n1cnc2c(N)nc(I)nc21`, the half-inhibitory concentration (IC50) on Serine--tRNA ligase [6] came out at 285000 nM; on Serine--tRNA ligase [7], 231000 nM.

On to `Nc1ncnc2c1ncn2[C@@H]1O[C@H](COS(=O)(=O)NC(=O)[C@@H](N)CO)[C@@H](O)[C@H]1O`, for which the Ratio IC50 in data set [8] and in data set [9] was 10 in each case. Further, the Kd on Serine--tRNA ligase [2] was determined as 1.27 nM. For the same compound, the MIC with Escherichia coli and in the data set with Staphylococcus aureus was above 256 µg/mL each time. Besides, in data set [5], the result was Active.
